# GRIN3A LBD mod – NR3A (human) ligand-binding domain modulation. AID 1259313. NR3A LBD differential scanning fluorimetry, Tm shift; 0% = protein alone, 100% = glycine-bound protein. 2.5% of 340,000 active. Tm shift relative to glycine control, % at 25 µM;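 active = melting temperature shift of at least 10% of the positive control shift, at one fixed dose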
# SENP1 inh – blocks the human SENP1 SUMO protease catalytic domain; Q9P0U3; recombinant SENP1 catalytic domain, CyPet-SUMO1-YPet FRET cleavage; inhibition, % at 10 µM; 0.21% of 360,000 active;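 active = inhibition at least 30% at 10 µM, raw YFP signal under a set limit, fluorescence ratio 0.5 to 1.5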;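 also: 0% = enzyme with DMSO and 100% = no enzyme wells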
# Target sequence (Q9P0U3 419-644 limits assumed): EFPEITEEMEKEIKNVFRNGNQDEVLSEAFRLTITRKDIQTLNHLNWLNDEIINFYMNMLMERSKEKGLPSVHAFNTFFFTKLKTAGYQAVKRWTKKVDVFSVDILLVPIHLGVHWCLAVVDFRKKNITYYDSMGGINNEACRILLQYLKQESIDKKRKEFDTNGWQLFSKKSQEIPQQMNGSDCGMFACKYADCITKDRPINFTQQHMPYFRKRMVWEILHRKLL
#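 Assay system: hSENP1 catalytic domain, recombinant. Amount: SENP1 enzyme, 20 pM final. Schedule: 50 min reaction, RT, dark. Technique: FRET, CFP and YFP emission. Control set: no-enzyme wells low, DMSO-plus-enzyme wells high control.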
# Arr AP2 block – inhibitors of human beta-arrestin and AP2 interaction; FITC-arrestin peptide / GST-AP2 beads, flow cytometry; AP2 beta2 appendage carries R879A mutation; inhibition, % at 10 µM; 0.31% of 340,000 active;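 active = inhibition above a set limit, near 3 SD of compounds lacking own fluorescence, cut at about 54% in these data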;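 also: plate controls were DMSO wells for no effect and 5 µM unlabelled arrestin peptide for full effect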
#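 test system = AP2 appendage R879A on GSH beads | buffer or medium = PBS plus Tween 20 (0.05%) and BSA (0.1%) | incubation = 12 min plus 1 h, RT | detection = bead flow cytometry, FITC channel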
# Cardio protect – modulators protecting cardiomyocytes from myocardial damage; H9c2 cardiomyocytes, H2O2 injury protection, ATPLite, 2 h; protection from H2O2 cell death, % at 20 µM; 0.63% of 360,000 active;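 active = compounds giving at least 50% protection of heart cells from peroxide-induced death in the single-dose screen, raw or plate-pattern-corrected value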;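 also: 0% = DMSO wells with peroxide and 100% = DMSO wells without peroxide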
# iPSC survival up – enhancers of human iPSC single-cell survival | hiPSC single-cell survival, ATPlite luminescence; 100% = ROCK inhibitor wells, 0% = DMSO | survival enhancement, % at 20 µM | 0.044% of 360,000 active; in the data active = survival enhancement above about 18%;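 also: cells exposed to compounds for 16 hours before the ATP read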
# FAS-TE inh – FAS thioesterase (human) inhibition. P49327. inhibition, % at 15 µM. 0.67% of 360,000 active. AID 602261. recombinant FAS-TE, OMFH fluorogenic substrate, fluorescence endpoint;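 active = compounds whose normalised, plate-corrected inhibition of enzyme fluorescence in the single-dose primary screen is 50% or more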;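 also: 0% = DMSO with enzyme and 100% = substrate without enzyme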
# Numbers without * were called inactive; . = not tested or not shown. Most compounds without a hit are left out; they make up all but 4% or so of the library.
SMILES,GRIN3A LBD mod,SENP1 inh,Arr AP2 block,Cardio protect,iPSC survival up,FAS-TE inh
CC(/C=C/c1cccc([N+](=O)[O-])c1)=N/NC(=O)c1cccnc1,0,0,-1,39,-2,-3
COc1ccc(-c2nnc(SCC(=O)/C(C#N)=C(\C)N)o2)cc1,13*,-1,9,-2,-3,0
Cc1cc[n+](-c2[nH]c(=O)sc2/C=N/NC([S-])=Nc2ccccc2)cc1,-3,25,3,-1,1,-26
O=C(COC(=O)c1ccc2c(c1)C(=O)N(CCc1ccccc1)C2=O)Nc1ccc(OC(F)F)cc1,10,0,-20,-2,-2,15
CCOc1cccc(C(=O)Nc2ccc3[nH]ncc3c2)c1,15*,0,-4,-11,0,-5
NC(c1cccc(F)c1)c1nc(-c2ccc(Cl)cc2)cs1 (centres undefined),.,-1,.,-4,-2,12
COc1ccc2nc(NC(=O)Nc3cccc4ccccc34)sc2c1,23*,-3,3,-15,-2,2
CCOC(=O)[C@]12CCC=C1N(Cc1cccc3ccccc13)C(=O)[C@H](CC(=O)N1CCOCC1)C2,.,2,.,.,-2,10
Oc1ccc(/C=N/n2c3ccccc3c3ccccc32)cc1,16*,-3,6,-24,14,25
CCOc1ccc(NC(=O)Nc2ccc3nsnc3c2)cc1,26*,9,19,-20,2,-1
CCOC(=O)CN1C(=O)S/C(=C/c2ccc(OC)c([N+](=O)[O-])c2)C1=O,1,4,5,18,4,30
COc1ccc(S(=O)(=O)N2Cc3ccccc3CC2C(=O)Nc2ccc(O)cc2)cc1OC (centres undefined),0,1,-3,58*,1,-3
COc1ccc2oc(C(=O)Nc3ccccc3N3CCOCC3)c(C)c2c1,3,-31,14,2,0,0
CCS(=O)(=O)N1Cc2cc(C(=O)N(C)C)nc(-c3cccc(-c4ccc(F)cc4)c3)c2[C@H]1CCO,.,1,.,.,0,-12
CC12CCC(C(=O)N(CSC(=S)N/N=C\c3ccccc3O)C1=O)C2(C)C (centres undefined),-5,7,8,52*,-2,15
CCCCS(=O)(=O)Nc1ccc2ncn(C)c(=O)c2c1,11*,1,2,3,0,-4
COc1ccc(/C=N/NC(=O)CCCOc2ccc(Cl)cc2Cl)cc1[N+](=O)[O-],12*,0,-4,-20,10,27
COc1ccc2[nH]c(C(=O)N/N=C/c3ccc(OC)c(O)c3)cc2c1,.,2,6,-3,0,2
O=C(/C=C/c1ccccc1)NC(NC(=S)Nc1ccc(C(=O)O)cc1)C(Cl)(Cl)Cl (centres undefined),13*,-5,2,-18,0,0
O=C(NC1CCCC1)C(c1ccc(F)cc1)N(Cc1ccc(F)cc1)C(=O)c1ccn[nH]1 (centres undefined),17*,0,-1,-1,-1,-36
CCOc1ccc(CCN2C(=S)N([C@@H](CC(C)C)CN3CCCC3CN3C(=S)NC[C@@H]3Cc3ccc(O)cc3)C[C@@H]2Cc2ccc(O)cc2)cc1 (some centres undefined),34*,1,-16,-3,0,-92
O=c1c(-c2ccccc2)nc2ccccc2n1C(c1ccccc1)c1nc2ccccc2[nH]1 (centres undefined),.,-1,.,.,.,.
COC(=O)CSc1nc(C)cc(C(F)(F)F)c1C#N,0,4,32,0,-1,2
Nc1ccn(CCCNC2CCN(Cc3ccccc3)CC2)c(=O)n1,.,2,.,-1,1,-8
Cc1cnc(C(=O)Nc2ccc(N3CCCCC3)cc2)cn1,-2,4,2,-8,1,-14
SMILES,GRIN3A LBD mod,SENP1 inh,Arr AP2 block,Cardio protect,iPSC survival up,FAS-TE inh
CCNC(=O)N(C)c1c(CC)nc2ccc(C(=O)N3CCN(S(=O)(=O)CC)CC3)cn12,.,0,.,-2,-2,-4
O=C(/C=C/c1ccc(Br)cc1)c1ccco1,-2,0,1,-5,-3,-5
Cn1nc(C(=O)OCC(=O)N2CCc3ccccc32)c2ccccc2c1=O,-1,0,2,5,-1,5
O=C(O)c1ccc2c(c1)C(=O)/C(=C/c1ccccc1)C2=O,26*,24,3,1,1,-9
CN1C(=O)CSc2ccc(NC(=O)Nc3ccccn3)cc21,-4,5,3,59*,0,-4
COc1cc(C(C)=O)ccc1OCC(=O)OC(C)C(=O)c1ccc(F)cc1 (centres undefined),1,0,8,8,-1,-1
COC(=O)[C@@]12C[C@@H](CC(=O)N3CCOCC3)C(=O)N(Cc3ccco3)C1=CCC(C)(C)C2,.,0,.,.,.,.
CCC/C=C/c1ccc(CN2C(C)C(=O)N(Cc3cn(CCC4OCCO4)nn3)CCS2(=O)=O)cc1 (centres undefined),.,-1,.,-5,0,-5
CCCOc1ccc(/C=C/C(=O)Nc2ccc([N+](=O)[O-])cc2)cc1,27*,-2,4,7,-3,30
CCN(Cc1ccccc1)c1ccc(/C=N/NS(=O)(=O)c2cccc([N+](=O)[O-])c2)cc1,10*,-3,31,-8,-1,24
O=C(CC[C@H]1O[C@@H](n2ccc(=O)[nH]c2=O)[C@H](O)[C@@H]1O)N1CCN(Cc2cccc3ccccc23)CC1,.,2,.,8,-1,-9
O=C(CN(Cc1ccccc1)S(=O)(=O)c1ccccc1)N/N=C/c1ccc([N+](=O)[O-])cc1,10*,4,7,-6,1,29
CC(=O)Nc1nnc(SCC(=O)c2ccc3c(c2)Cc2ccccc2-3)s1,15*,0,-7,-5,0,-4
Oc1cc2c(c(Cl)c1O)CCNCC2c1ccccc1 (centres undefined),-3,-3,-1,68*,-2,-5
Cc1ccc(NS(=O)(=O)c2ccc3c(c2)CC(=O)N3)c(C)c1,-2,1,-7,2,31*,-6
CC(=O)Nc1ccc(N2S(=O)(=O)c3ccccc3S2(=O)=O)cc1,11*,1,-2,15,4,-10
O=C1CC(SC2=NCCS2)C(=O)N1c1ccc(Cl)cc1 (centres undefined),24*,-2,-6,15,6,-4
CC1CCN(C(=O)C2CCC(CNS(=O)(=O)c3ccc4c(c3)C(C)(C)C(=O)N4C)CC2)CC1 (centres undefined),.,2,.,-1,-2,-1
COc1ccccc1C(=O)NCCC(=O)Nc1ccc(S(=O)(=O)N2CC(C)CC(C)C2)cc1 (centres undefined),0,-1,-8,-7,5,22
CN1CCS/C1=C/C=C1\SC(=S)N(CC(=O)O)C1=O,-1,66*,2,-12,-4,-104

# Screens: PubChem BioAssay, several laboratories
